Activity calls are given as the source filed them. The rule behind the calls is not given here.
Tests used:
[1] = Cytotoxicity against Wistar rat splenocytes assessed as lysosomal activity at 100 uM after 24 hrs by neutral red dye-based assay; assay type: tissue-based; conditions: splenocyte
Outline: (§1)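 Freshly isolated primary rat splenocytes and peritoneal macrophages. Read-out is neutral red accumulation, taken as lysosomal function. Results are compared with RPMI-treated control cells.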

[2] = system: Peritoneal macrophage; assay: Cytotoxicity against Wistar rat peritoneal macrophages assessed as lysosomal activity at 10 to 100 uM after 24 hrs by neutral red dye-based assay; assay type: cell-based; conditions: dose 10-100 µM; outline: as §1
[3] = Cytotoxicity against Wistar rat splenocytes assessed as reduction in cell viability at 10^-5 to 10^-1 mM after 24 hrs by MTT assay; assay type: tissue-based; conditions: splenocyte, dose 0.00001-0.1 mM
Outline: (§2)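 Freshly isolated primary rat spleen lymphocytes and peritoneal macrophages, cultured separately. Read-out is MTT metabolism, taken as mitochondrial reductase activity. Values are mean percentages with SD, relative to RPMI-treated control cells.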

[4] = Cytotoxicity against Wistar rat splenocytes assessed as lysosomal activity at 10^-5 to 10^-1 mM after 24 hrs by neutral red dye-based assay; assay type: tissue-based; conditions: splenocyte, dose 0.00001-0.1 mM; outline: as §1
[5] = system: Peritoneal macrophage; assay: Cytotoxicity against Wistar rat peritoneal macrophages assessed as reduction in cell viability at 10^-5 to 10^-1 mM after 24 hrs by MTT assay; assay type: cell-based; conditions: dose 0.00001-0.1 mM; outline: as §2
[6] = system: Peritoneal macrophage; assay: Cytotoxicity against Wistar rat peritoneal macrophages assessed as assessed as lysosomal activity at 10^-5 to 10^-1 mM after 24 hrs by neutral red dye-based assay; assay type: cell-based; conditions: dose 0.00001-0.1 mM; outline: as §1
[7] = system: Peritoneal macrophage; assay: Inhibition of MPO in Wistar rat peritoneal macrophages assessed as oxidation of 1,2-diaminobenzene at 10^-5 to 10^-1 mM; assay type: tissue-based; conditions: dose mM 0.00001-0.1, time 24.0 hrs
[8] = Cytotoxicity against Wistar rat splenocytes assessed as reduction in cell viability at 100 uM after 24 hrs by MTT assay; assay type: tissue-based; conditions: splenocyte; outline: as §2
[9] = system: Peritoneal macrophage; assay: Cytotoxicity against Wistar rat peritoneal macrophages assessed as reduction in cell viability at 100 uM after 24 hrs by MTT assay; assay type: cell-based; outline: as §2
[10] = system: Peritoneal macrophage; assay: Cytotoxicity against Wistar rat peritoneal macrophages assessed as lysosomal activity at 100 uM after 24 hrs by neutral red dye-based assay; assay type: cell-based; outline: as §1

For `COc1ccc(C[C@H]2COC(=O)[C@@H]2Cc2ccc(OC)c(OC)c2)cc1OC`, the Activity [1] was “Non-Toxic” and the Activity [2] was “Non-Toxic”.
For `CC/C=C/C=C/C=C/C=C\CCCCOC(=O)[C@H](OC(C)=O)C(C)C`, the Activity [3] was “Non-Toxic”, the Activity [4] was “Non-Toxic” and the Activity [5] was “Non-Toxic”. The Activity [6] was “Non-Toxic”.
With `CC/C=C/C=C/C=C/C=C\CCCCOC(=O)[C@H](O)C(C)C` the Activity [3] was “Non-Toxic”, the Activity [4] was “Non-Toxic” and the Activity [5] was “Non-Toxic”. For the same compound, the Activity [6] was “Non-Toxic” and the inhibition [7] was “Active”.
With `CC/C=C/C=C/C=C/C=C/[C@@H]1CCC(=O)O1` the Activity [8] was “Toxic”, the Activity [1] was “Toxic” and the Activity [9] was “Toxic”. The Activity [10] was “Toxic” and the inhibition [7] was “Active”.

Source: ChEMBL document CHEMBL4665848, “Constituents of Bupleurum praealtum and Bupleurum veronense with Potential Immunomodulatory Activity” (J Nat Prod, 2020)
